Experimental data as given in ChEMBL document CHEMBL5104204, “Synthesis and in vitro anticancer evaluation of novel flavonoid-based amide derivatives as regulators of the PI3K/AKT signal pathway for TNBC treatment” (RSC Med Chem, 2022).

Assays:
MDA-MB-231 [1] = assay: Inhibition of colony formation in human MDA-MB-231 cells assessed as decrease in size of colony forming cells at 1.76 uM incubated upto 72 hrs by crystal violet staining based assay; type: functional, cell-based; settings: TDE = time-dependent effect
Summary of the method: (§1)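 Colony formation, MDA-MB-231: 800 cells/well, three replicate wells per group, grown 5–7 days at 37 °C, 5% CO2 until 30–50-cell clusters formed. Drug then added for 24, 48 or 72 h. Washed with cold PBS, fixed in 4% paraformaldehyde 30 min, stained with 0.5% crystal violet, imaged, colonies counted; n = 3.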

MDA-MB-231 [2] = assay: Induction of apoptosis in human MDA-MB-231 cells assessed as late apoptotic cells at 0.88 uM incubated for 48 hrs AnnexinV/ propidium iodide staining based flow cytometry (Rvb= 0.40%); type: functional
MDA-MB-231 [3] = assay: Induction of apoptosis in human MDA-MB-231 cells assessed as half-moon, loop and ellipse shaped fragment formation at 0.88 to 3.52 uM incubated for 48 hrs by Hoechst 33258 staining based fluorescence microscopic analysis; type: functional, cell-based; settings: dose 0.88-3.52 µM, DDE = dose-dependent effect
Summary of the method: (§2)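 MDA-MB-231 seeded at 2×10^5–3×10^5 per well and incubated overnight (37 °C, 5% CO2). Exposed to compound for 48 h. Fixed in methanol 30 min, then stained with Hoechst 33258 for 30 min at room temperature in the dark. Nuclear morphology scored by fluorescence microscopy; n = 3, mean ± SD.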

HeLa = assay: Antitumor activity against human HeLa cells assessed as inhibit cell proliferation incubated for 72 hrs by CCK-8 assay; type: functional, cell-based
Summary of the method: (§3)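 CCK8 viability readout. Culture media: HCC1937, A549, HeLa and GTL-16 in RPMI 1640; MDA-MB-231, MCF-7 and HepG2 in high-glucose DMEM; all with 10% FBS and penicillin/streptomycin, 37 °C, 5% CO2. 4×10^3–6×10^3 cells/well, 24 h, then compounds in serum-free medium, 72 h at 37 °C. 10% CCK8, 2 h, OD 450/630 nm. Five wells per group; IC50 from inhibition rate; three independent experiments, mean ± SD.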

MDA-MB-231 [4] = assay: Induction of apoptosis in human MDA-MB-231 cells assessed as upregulation of Bax expression at 1 to 10 uM incubated for 48 hrs by western blot analysis; type: functional, cell-based; settings: dose 1-10 µM, DDE = dose-dependent effect
MDA-MB-231 [5] = assay: Inhibition of PI3K/AKT signalling pathway in human MDA-MB-231 cells assessed as decrease in phosphorylated AKT level at 1 to 10 uM incubated for 48 hrs by western blot analysis; type: cell-based; settings: dose 1-10 µM, DDE = dose-dependent effect
Summary of the method: (§4)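 MDA-MB-231 treated at 1, 5 and 10 μM at 37 °C, then lysed in RIPA/PMSF for 30 min at 0 °C and cleared at 14 000 × g, 4 °C. Protein quantified by BCA; 40 μg resolved by SDS-PAGE and transferred to PVDF. Blocked in 5% skim milk, primary antibody overnight at 4 °C, secondary 2 h at room temperature, chemiluminescent imaging.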

HCC1937 = assay: Antitumor activity against human HCC1937 cells assessed as inhibit cell proliferation incubated for 72 hrs by CCK-8 assay; type: functional, cell-based; settings: HCC1937, 72 h; summary of the method: as §3
GTL 16 cell line = assay: Antitumor activity against human GTL 16 cell line assessed as inhibit cell proliferation incubated for 72 hrs by CCK-8 assay; type: functional, cell-based; settings: GTL 16, 72 h; summary of the method: as §3
MDA-MB-231 [6] = assay: Induction of cell cycle arrest in human MDA-MB-231 cells assessed as decrease in S phase at 0.88 to 3.52 uM incubated for 48 hrs by flow cytometry; type: functional, cell-based; settings: dose 0.88-3.52 µM, DDE = dose-dependent effect
Summary of the method: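 Cell cycle of MDA-MB-231 after 48 h exposure: trypsinised and washed in PBS, about 1×10^6 cells/mL. Fixed overnight in pre-cooled 70% ethanol at 4 °C, then resuspended in PBS and filtered through 200-mesh nylon. Flow cytometry with 488 nm excitation gave G0/G1, S and G2/M percentages; n = 3, mean ± SD.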

MDA-MB-231 [7] = assay: Induction of apoptosis in human MDA-MB-231 cells assessed as chromatin concentration and margination at 0.88 to 3.52 uM incubated for 48 hrs by Hoechst 33258 staining based fluorescence microscopic analysis; type: functional, cell-based; settings: dose 0.88-3.52 µM, DDE = dose-dependent effect; summary of the method: as §2
MDA-MB-231 [8] = assay: Inhibition of PI3K/AKT signalling pathway in human MDA-MB-231 cells assessed as upregulation of PTEN expression at 1 to 10 uM incubated for 48 hrs by western blot analysis; type: cell-based; settings: dose 1-10 µM, DDE = dose-dependent effect; summary of the method: as §4
MDA-MB-231 [9] = assay: Induction of apoptosis in human MDA-MB-231 cells assessed as upregulation of Caspase-3 expression at 1 to 10 uM incubated for 48 hrs by western blot analysis; type: functional, cell-based; settings: dose 1-10 µM, DDE = dose-dependent effect
MDA-MB-231 [10] = assay: Induction of apoptosis in human MDA-MB-231 cells assessed as necrotic cells at 0.88 uM incubated for 48 hrs AnnexinV/ propidium iodide staining based flow cytometry (Rvb= 0.54%); type: functional
MDA-MB-231 [11] = assay: Induction of apoptosis in human MDA-MB-231 cells assessed as viable cells at 2.2 uM incubated for 48 hrs AnnexinV/ propidium iodide staining based flow cytometry (Rvb= 99.02%); type: functional; settings: read-out: Activity
MDA-MB-231 [12] = assay: Induction of apoptosis in human MDA-MB-231 cells assessed as viable cells at 0.88 uM incubated for 48 hrs AnnexinV/ propidium iodide staining based flow cytometry (Rvb= 99.02%); type: functional; settings: read-out: Activity
MDA-MB-231 [13] = assay: Induction of apoptosis in human MDA-MB-231 cells assessed as increase in apoptotic bodies at 0.88 to 3.52 uM incubated for 48 hrs by Hoechst 33258 staining based fluorescence microscopic analysis; type: functional, cell-based; settings: dose 0.88-3.52 µM, DDE = dose-dependent effect; summary of the method: as §2
MDA-MB-231 [14] = assay: Induction of apoptosis in human MDA-MB-231 cells assessed as early apoptotic cells at 7.04 uM incubated for 48 hrs AnnexinV/ propidium iodide staining based flow cytometry (Rvb= 0.3%); type: functional
MDA-MB-231 [15] = assay: Inhibition of colony formation in human MDA-MB-231 cells assessed as decrease in number of colony forming cells at 1.76 uM incubated upto 72 hrs by crystal violet staining based assay; type: functional, cell-based; settings: TDE = time-dependent effect; summary of the method: as §1
MDA-MB-231 [16] = assay: Induction of apoptosis in human MDA-MB-231 cells assessed as late apoptotic cells at 7.04 uM incubated for 48 hrs AnnexinV/ propidium iodide staining based flow cytometry (Rvb= 0.40%); type: functional
MDA-MB-231 [17] = assay: Induction of apoptosis in human MDA-MB-231 cells assessed as early apoptotic cells at 0.88 uM incubated for 48 hrs AnnexinV/ propidium iodide staining based flow cytometry (Rvb= 0.3%); type: functional
MDA-MB-231 [18] = assay: Induction of apoptosis in human MDA-MB-231 cells assessed as early apoptotic cells at 2.2 uM incubated for 48 hrs AnnexinV/ propidium iodide staining based flow cytometry (Rvb= 0.3%); type: functional
MDA-MB-231 [19] = assay: Induction of apoptosis in human MDA-MB-231 cells assessed as late apoptotic cells at 3.52 uM incubated for 48 hrs AnnexinV/ propidium iodide staining based flow cytometry (Rvb= 0.40%); type: functional
MDA-MB-231 [20] = assay: Induction of apoptosis in human MDA-MB-231 cells assessed as late apoptotic cells at 1.76 uM incubated for 48 hrs AnnexinV/ propidium iodide staining based flow cytometry (Rvb= 0.40%); type: functional
A549 = assay: Antitumor activity against human A549 cells assessed as inhibit cell proliferation incubated for 72 hrs by CCK-8 assay; type: functional, cell-based; settings: A549, 72 h; summary of the method: as §3
MDA-MB-231 [21] = assay: Induction of apoptosis in human MDA-MB-231 cells assessed as downregulation of Bcl-2 expression at 1 to 10 uM incubated for 48 hrs by western blot analysis; type: functional, cell-based; settings: dose 1-10 µM, DDE = dose-dependent effect; summary of the method: as §4

O=C(Nc1cccc(-c2oc3cc(-c4ccc(F)cc4)ccc3c(=O)c2O)c1)c1ccc(Cl)nc1
inhibition (MDA-MB-231 [1]): Tde | Activity (MDA-MB-231 [2]): 23.54% | Activity (MDA-MB-231 [3]): Dde | IC50 (HeLa): 4.08 µM | Activity (MDA-MB-231 [4]): Dde | inhibition (MDA-MB-231 [5]): Dde | IC50 (HCC1937): 7.55 µM | IC50 (GTL 16 cell line): 7.52 µM | Activity (MDA-MB-231 [6]): Dde | Activity (MDA-MB-231 [7]): Dde | inhibition (MDA-MB-231 [8]): Dde | Activity (MDA-MB-231 [9]): Dde | Activity (MDA-MB-231 [10]): 0.63% | viability at 2.2 µM (MDA-MB-231 [11]): 29.8% | viability at 0.88 µM (MDA-MB-231 [12]): 74.3% | Activity (MDA-MB-231 [13]): Dde | Activity (MDA-MB-231 [14]): 23.85% | inhibition (MDA-MB-231 [15]): Tde | Activity (MDA-MB-231 [16]): 68.54% | Activity (MDA-MB-231 [17]): 1.48% | Activity (MDA-MB-231 [18]): 7.49% | Activity (MDA-MB-231 [19]): 14.4% | Activity (MDA-MB-231 [20]): 49.45% | IC50 (A549): 3.58 µM | Activity (MDA-MB-231 [21]): Dde
